Data taken from PubChem BioAssay AID1899 (The Scripps Research Institute Molecular Screening Center, 2009).
In all, about 300,000 compounds went through this assay and about 1,000 (0.33%) were called active.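 How the source made its calls: active means inhibition above the mean of all tested compounds plus 3 SD, set per screening campaign (cut at about 45% in these data); inactive means the rest.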 For the sample, actives were picked, then their nearest neighbours and some compounds at random.

system: HCV core protein (residues 1-106) dimerization; assay: inhibitors of HCV core protein dimerization, primary screen, biochemical, TR-FRET, high-throughput (AID 1899); conditions: TR-FRET GST/Flag-core106 dimerization, 1536-well; at 5 µM; hits give high values
How it was run: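 assay system = GST-tagged and Flag-tagged HCV core protein residues 1-106 | controls = unlabelled core106 and no-GST-core106 wells | incubation = compound-protein-antibody incubation 4 h at 22.5 °C | probe or stimulus = Eu donor and XL665 acceptor anti-tag antibodies | read-out = % inhibition based on acceptor/donor emission ratio | signal = TR-FRET 671 and 617 nm emission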

Structure (SMILES) | inhibition
Cc1ccc(Cc2cnc(NC(=O)/C(C#N)=C/c3ccc(-c4cccc([N+](=O)[O-])c4)o3)s2)cc1 | 46.7% (active)
CCC(=O)Nc1c(C)n[nH]c1C | 1.83% (inactive)
C[C@@H]1CC[C@@]2(OC1)O[C@H]1C[C@H]3[C@@H]4CC=C5C[C@@H](O)[C@H](O)C[C@]5(C)C4CC[C@]3(C)[C@H]1[C@@H]2C (stereo not given in full) | -14.2% (inactive)
CCOc1ccc(NC(=O)c2ccc(NC(=O)COC(=O)c3ccc(NC(=O)CC#N)cc3)cc2)cc1 | 62.4% (active)
COc1cc(-c2cc(C(=O)OCC(=O)Nc3ccc4c(c3)OCO4)c3ccccc3n2)cc(OC)c1OC | 46.1% (active)
Cc1ccc(-n2ncc3c2CC(C)(C)CC3NC(=O)CCc2cnn(C)c2)cc1 (stereo not given) | -3.34% (inactive)
COc1ccc(S(=O)(=O)N2CCOC2CNC(=O)C(=O)NCc2ccc(F)cc2)cc1 (stereo not given) | -0.93% (inactive)
CC1CCCN(c2ccc(C(=O)NCCc3ccccc3)cn2)C1 (stereo not given) | -2.49% (inactive)
CC1=C(/C=C/C(C)=C/C=C/C(C)=C/C=C/C=C(C)/C=C/C=C(C)/C=C/C2=C(C)CCCC2(C)C)C(C)(C)CCC1 | 69.5% (active)
O=C(Nc1ccncc1)c1cc(-c2ccccn2)nc2ccc(Br)cc12 | -6.91% (inactive)
Cc1ccc(C(=O)N/C(=C/c2ccc(-c3cccc([N+](=O)[O-])c3)o2)C(=O)NCCCN(C)C)cc1 | -11.9% (inactive)
C[C@H]1CCC(=O)N([C@H](CSc2ccccc2)Cc2ccccc2)CC1 | -3.23% (inactive)
N#CC1=C(N)Oc2c(sc3ccccc23)C1c1ccco1 (stereo not given) | 54.5% (active)
N#Cc1cccc(NC(=O)CN2CCCCCC2)c1 | -0.12% (inactive)
Cc1cc(NC(=O)CCC(=O)N(CC(=O)NC2CCCC2)c2ccc(F)cc2)no1 | 0.03% (inactive)
Cc1ccc(OCC(=O)Nc2nnc(-c3ccco3)s2)cc1 | 2.47% (inactive)
O=C(CN1CCN(S(=O)(=O)/C=C/c2ccccc2)CC1)Nc1ccc(N2CCOCC2)cc1 | 2.85% (inactive)
Cc1ccc2nc(-c3ccncc3)cc(C(=O)Nc3ccncc3)c2c1 | 8.74% (inactive)
COc1ccc2nc(SCc3ccccc3)nc(C)c2c1 | -8.86% (inactive)
CCOC(=O)Cn1c(=O)oc2cc(S(=O)(=O)N(C)Cc3ccco3)ccc21 | -1.55% (inactive)
CCCCCCCCCCCCCCCC(=O)OC/C=C(C)/C=C/C=C(C)/C=C/C1=C(C)CCCC1(C)C | 2.75% (inactive)
Cc1ccc(C)c(OCCC(=O)Nc2cccc(S(=O)(=O)N3CCCC3)c2)c1 | -2.89% (inactive)
Cc1ccc(C)c(NS(=O)(=O)c2c(C)[nH]c(C)c2C(=O)N2CCCCC2)c1 | -13.2% (inactive)
CCN1C(=NCCc2cccnc2)N[C@@H](c2ccccc2)[C@H](C(=O)OC)[C@H]1C | 8.18% (inactive)
CN(C)/C(CN1CCCCC1)=C1\N=C(c2ccccc2)OC1=O | -2.51% (inactive)

Structure (SMILES) | inhibition
CN(C(=O)CC1C(=O)NCCN1Cc1ccc(F)cc1Cl)C1CCCCC1 (stereo not given) | -6.47% (inactive)
CCOC(=O)C1(CC2CCCCO2)CCN(Cc2nc(-c3cccs3)oc2C)CC1 (stereo not given) | -1.21% (inactive)
Cc1cc(/C=C2/C(=N)N3C(=NC2=O)SN=C3S(C)(=O)=O)c(C)n1-c1ccccc1 | 18.8% (inactive)
O=C(Cc1ccc(S(=O)(=O)N2CCOCC2)s1)NCCC(c1ccccc1)c1ccccc1 | 44.1% (inactive)
Cc1noc(/C=C/c2ccco2)c1S(=O)(=O)N1CCC(C(=O)N2CCc3ccccc32)CC1 | 66.4% (active)
CS(=O)(=O)C1=NN2C(=N)/C(=C\c3ccc(OCCOc4ccccc4)cc3)C(=O)N=C2S1 | 18.8% (inactive)
COc1ccc(/C=N\NC(=O)c2sc(N)nc2C)cc1OC | 1.3% (inactive)
CCC(Cc1ccccc1)NS(=O)(=O)c1ccc2c(c1)NC(=O)CS2 (stereo not given) | 6.21% (inactive)
O=C(Cc1ccc(S(=O)(=O)N2CCCC2)s1)NC1CCCCCC1 | 48% (active)
COC(=O)C1=C(C)NC2=C(C(=O)c3ccccc32)C1c1ccc(-c2ccc(C(=O)O)cc2)o1 (stereo not given) | 5.77% (inactive)
Cc1cc(S(=O)(=O)N2CCOCC2)ccc1OCC(=O)Nc1cccc(C(F)(F)F)c1 | 0.78% (inactive)
CCN(CC(=O)NC1CCS(=O)(=O)C1)c1nc(-c2cccnc2)nc2ccccc12 (stereo not given) | -0.09% (inactive)
CC(C)(C)n1nnnc1C(c1ccccc1F)N1CCN(C(=O)c2ccco2)CC1 (stereo not given) | -2.83% (inactive)
CCNC(=O)c1sccc1-n1cccc1 | 0.55% (inactive)
CC(C)=CCc1c(O)c(CC=C(C)C)c2occ(-c3ccc(O)cc3)c(=O)c2c1O | -3.16% (inactive)
O=C(COc1ccc([N+](=O)[O-])cc1)Nc1ccc(N2CCCC2)cc1 | 9.26% (inactive)
Cc1nn(CC(=O)Nc2nc3ccccc3s2)c(C)c1[N+](=O)[O-] | -2.22% (inactive)
CCOC(=O)C1=C(C)NC(C)=C(C(=O)OCC)C1C1=COCCO1 | -7.86% (inactive)
Cc1cc(C)cc(NC(=O)NCc2ccccn2)c1 | -2.74% (inactive)
Cc1cccc(C(=O)OC(C)C(=O)NC2CCCc3ccccc32)c1O (stereo not given) | -6.15% (inactive)
O=C(N/N=C/c1ccc(O)cc1)/C(=C/c1ccc([N+](=O)[O-])cc1)NC(=O)c1ccccc1 | 10.4% (inactive)
COc1ccc(S(=O)(=O)N2CCOC23CCN(S(=O)(=O)c2ccc([N+](=O)[O-])cc2)CC3)cc1 | 7.35% (inactive)
COc1ccc(/C=N/NS(=O)(=O)c2ccc(NC(C)=O)cc2)cc1 | -3.63% (inactive)
Cn1c2ccccc2c(=O)c2c(=O)n(Cc3ccco3)c(COc3ccccc3)nc21 | 47.9% (active)
Cc1cc2c(cc1C)N(C(=O)CN1C(=O)c3ccccc3C1=O)C(C)(C)c1ssc(=S)c1-2 | 20.8% (inactive)

Structure (SMILES) | inhibition
CC(C)(C)OC(=O)NCCCC1=CC2=CC(=O)C(C)(OC(=O)c3ccco3)C(=O)C2=CO1 (stereo not given) | 28.9% (inactive)
CC(C)C(C)(C#N)NC(=O)CSc1nc2scc(-c3ccccc3)c2c(=O)[nH]1 (stereo not given) | 13.3% (inactive)
Cc1ccc(S(=O)(=O)c2c[nH]c3ccc(Cl)cc3c2=O)cc1 | 0.6% (inactive)
CS(=O)(=O)c1ccc2c(c1)SC1=NC(=O)/C(=C/c3ccco3)C(=N)N12 | 79.4% (active)
Cc1ccc(CN(N=Nc2nonc2N)c2nonc2N)c(C)c1 | 0.98% (inactive)
Cn1cc(-c2ccccc2)cc(C#N)c1=O | 7.52% (inactive)
CCn1cc(C(=O)N2CC(C)CC(C)C2)c(=O)c2cc(S(=O)(=O)N3CCCC3)ccc21 (stereo not given) | -3.07% (inactive)
Clc1ccccc1CSc1nnc(-c2ccco2)c(-c2ccco2)n1 | 60.8% (active)
O=C1Nc2cc(C(=O)N3CCN(c4ccc(F)cc4)CC3)ccc2NC1CSCc1cccc(F)c1 (stereo not given) | 17.5% (inactive)
COC(=O)CCCC1=CC2=CC(=O)C(C)(OC(=O)c3cccs3)C(=O)C2=CN1CC(C)C (stereo not given) | 11.6% (inactive)
O=C(CCCN1C(=O)/C(=C\c2ccccc2)SC1=S)Nc1ccccc1O | 1.56% (inactive)
CCOc1ccc(C(=O)Nc2ccncc2)cc1 | -4.79% (inactive)
Cc1cc(C2=NNC(=Nc3ccc(S(=O)(=O)N4CCOCC4)cc3)SC2)c(C)n1CC1CCCO1 (stereo not given) | 55.5% (active)
CN1/C(=c2/s/c(=C3/C(=O)N(c4ccccc4)NC3=Nc3ccccc3)n(C)c2=O)C(C)(C)c2ccccc21 | 21.6% (inactive)
CCC(C)(C)n1nnnc1CN1CCN(c2nc3ccc(C)cc3cc2C#N)CC1 | 20.6% (inactive)
COc1ccc2c(CN3CCN(S(=O)(=O)c4cccs4)CC3)cc(=O)oc2c1 | 11.7% (inactive)
COc1cccc(OCc2cc(/C=N/NC(=O)c3nc(Cl)c(Cl)c(N)c3Cl)ccc2OC)c1 | 58.9% (active)
O=c1cc(O)nc(SCc2ccccc2Cl)[nH]1 | -5.09% (inactive)
CCOc1ccccc1/C=c1\sc2nc(-c3ccco3)nn2c1=O | 62.2% (active)
COc1ccc2oc(=O)c(C(=O)NCc3ccccn3)cc2c1 | -1.18% (inactive)
O=C(Nc1ccc(S(=O)(=O)Nc2nccs2)cc1)c1cc(=O)[nH]c2ccccc12 | 2.23% (inactive)
COc1ccc(/C=N/N=C/c2c[nH]c(=O)c(C#N)c2Nc2ccccc2)cc1 | 9.36% (inactive)
C=CCn1c(C)cc(C2=NNC(=NCC)SC2)c1C | -4.1% (inactive)
CCC(c1nnnn1Cc1ccco1)N(Cc1cc2cc(OC)ccc2[nH]c1=O)C1CCCCC1 (stereo not given) | 53.5% (active)
CCN(CC(=O)Nc1ccccc1OC)C(=O)Cn1cnc2ccccc2c1=O | 0.63% (inactive)
